Pf Dd2 inh – inhibitors of Plasmodium falciparum Dd2 growth | P. falciparum Dd2 growth, SYBR Green, 72 h; active compounds read low | activity change, % at 10 µM | 2.3% of 94,000 active; in the data active = activity change below about -80%; inconclusive = no clear call, values can overlap the other calls
KDM4C inh – KDM4C (human) demethylase inhibition; AID 720574; 0.15% of 96,000 active; GST-KDM4C 2-372, H3K9me3 peptide, LANCE TR-FRET; inhibition, % at 12.5 µM; Q9H3R0;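 active = mean replicate inhibition above about 25%, with at least 55% of replicates also reaching it, limit read from the data, passing the limit was not always enough; inconclusive = only one of those two conditions met; inactive = neither condition met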
Target sequence (Q9H3R0 2-372 limits assumed): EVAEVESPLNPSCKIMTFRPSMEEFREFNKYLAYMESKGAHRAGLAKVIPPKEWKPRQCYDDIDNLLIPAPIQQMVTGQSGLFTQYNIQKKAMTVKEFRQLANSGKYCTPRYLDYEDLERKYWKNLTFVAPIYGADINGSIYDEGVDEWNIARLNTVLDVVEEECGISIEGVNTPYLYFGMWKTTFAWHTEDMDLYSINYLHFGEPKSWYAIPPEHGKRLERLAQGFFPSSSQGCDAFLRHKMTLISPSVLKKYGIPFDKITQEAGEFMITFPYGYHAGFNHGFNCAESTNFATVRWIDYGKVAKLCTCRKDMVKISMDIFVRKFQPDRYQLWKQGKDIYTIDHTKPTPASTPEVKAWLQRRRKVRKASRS
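Material: N-terminal GST-fused human GASC-1 (KDM4C) fragment, residues 2-372. Input: 10 nM enzyme. Incubation: enzyme reaction 30 min, then detection 60 min, both room temperature. Doses: one test concentration per compound. Read-out basis: inhibition from TR-FRET ratio decrease. Detection: LANCE TR-FRET, excitation 340 nm, emissions 618 and 671 nm.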
Tcruzi prolif – T. cruzi proliferation inhibition | T. cruzi beta-gal in NIH3T3, GalScreen luminescence, 90 h | inhibition, % at 8.34 µM | 5.9% of 77,000 active;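 active = mean inhibition above about 93%, with at least 55% of replicates each passing it, limit read from the data, passing the limit was not always enough; inconclusive = only one of those two conditions holds; inactive = neither condition holds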
IDH1 R132H inh – inhibitors of human IDH1 R132H; O75874; IDH1 R132H reductase, diaphorase/resazurin fluorescence, 60 min; inhibition, % at 10 µM; 0.18% of 70,000 active; AID 624101; in the data active = inhibition above about 34%; inconclusive = no clear call, values can overlap the other calls; inactive = below about 11%;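 also: 0% = DMSO and 100% = no enzyme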
* marks the source's active call; other numbers are inactive results; u = inconclusive; x = not tested or not shown. Rows were chosen to be rich in hits. Some 5.8% of all compounds tested hit in one or more screens of this group.

SMILES	Pf Dd2 inh	KDM4C inh	Tcruzi prolif	IDH1 R132H inh
COc1cccc(S(=O)(=O)N2CCCCN3[C@@H](CO)[C@@H](c4ccc(C#CCC(C)C)cc4)[C@@H]3C2)c1	-84*	-2	93	x
CC=Cc1ccc2n(c1=O)C[C@H]1[C@H](CO)[C@@H](C(=O)Nc3ccc(-c4ccccc4)cc3)N(C)[C@@H]21 (mixture of isomers)	x	1	90	x
C[C@H](CO)N1C[C@H](C)[C@H](CN(C)S(=O)(=O)c2cccc(F)c2)OCc2ccccc2-c2c(n(C)c3ccccc23)C1=O	-91*	x	x	x
C[C@H]1CN([C@@H](C)CO)S(=O)(=O)c2ccc(C#Cc3ccccc3)cc2O[C@H]1CN(C)C(=O)C1CC1	-88*	-1	74	0
C[C@@H]1CN([C@H](C)CO)S(=O)(=O)c2ccc(C#CC(C)(C)O)cc2O[C@@H]1CN(C)CC1CC1	17	0	x	0
C[C@@H]1CN([C@@H](C)CO)C(=O)c2cccc(NC(=O)CCCCCC(=O)Nc3ccccc3N)c2O[C@@H]1CN(C)Cc1ccc(Oc2ccccc2)cc1	-91*	-1	x	x
O=C(NCC1CCCCC1)[C@@H]1N[C@@H]2c3ccc(-c4ccccc4F)c(=O)n3C[C@@H]2[C@H]1CO	x	0	89	x
C[C@@H]1CN([C@H](C)CO)C(=O)c2cccc(NC(=O)CCCCCC(=O)Nc3ccccc3N)c2O[C@@H]1CN(C)C	-42	-1	x	0
CCC(=O)Nc1ccc2c(c1)C(=O)N(C)[C@H]1CC[C@H](CC(=O)NCCN3CCCCC3)O[C@H]1CO2	5	4	13	x
CCCC(=O)N1CC2(C1)CN(S(=O)(=O)c1ccc(C)cc1)[C@@H](CO)c1[nH]c3cc(OC)ccc3c12	-87*	0	x	x
C[C@@H]1CN([C@H](C)CO)C(=O)c2cccc(NC(=O)C3CC3)c2O[C@@H]1CN(C)Cc1ccccc1	-2	1	x	3
CO[C@@H]1CN(C)C(=O)c2cc(NC(=O)Cc3ccccc3)ccc2OC[C@H](C)N(C(=O)c2ccccc2F)C[C@@H]1C	-82*	1	-49	0
O=C(CN1CCOCC1)N1CC[C@@H]2[C@@H](CO)Nc3ccc(-c4ccccc4F)cc3[C@@H]21	-4	-1	50	x
Cc1ccc(S(=O)(=O)N(C)C[C@H]2Oc3c(NC(=O)CCCCCC(=O)Nc4ccccc4N)cccc3C(=O)N([C@@H](C)CO)C[C@H]2C)cc1	-91*	0	x	0
C[C@@H]1CN([C@H](C)CO)S(=O)(=O)c2ccc(C#CC3CC3)cc2O[C@H]1CN(C)Cc1cccnc1	-34	-1	x	60*
C[C@@H]1CN([C@@H](C)CO)C(=O)Cc2cc(NC(=O)C3CCCCC3)ccc2O[C@H]1CN(C)Cc1ccncc1	-24	1	62	46*
Cc1ccc(S(=O)(=O)Nc2ccc3c(c2)C(=O)N([C@H](C)CO)C[C@@H](C)[C@@H](CN(C)C(=O)Nc2ccccc2)OCCCC[C@@H](C)O3)cc1	-83*	-1	-60	1
C[C@H](CO)N1C[C@H](C)[C@H](CN(C)C(=O)Nc2cccc3ccccc23)Oc2c(NC(=O)Nc3ccc(C(F)(F)F)cc3)cccc2C1=O	-16	x	89	x
C[C@@H]1CN([C@H](C)CO)C(=O)Cc2cc(NC(=O)Nc3ccc(F)cc3)ccc2O[C@H]1CN(C)C(=O)Nc1ccc(F)cc1	-2	0	-6	0
C[C@H]1CN([C@@H](C)CO)C(=O)c2cc(NC(=O)Nc3ccccc3)ccc2O[C@@H]1CN(C)Cc1ccccc1	-6	-3	4	x
C[C@@H]1CN([C@H](C)CO)S(=O)(=O)c2ccc(-c3ccccc3)cc2O[C@H]1CN(C)Cc1ccccc1	-65	11	63	0
C/C=C/c1ccc2c(c1)O[C@@H](CN(C)C(=O)Nc1ccccc1)[C@H](C)CN([C@H](C)CO)S2(=O)=O	-2	-1	9	0
C[C@@H]1CCCCO[C@H](CN(C)C(=O)CCC(F)(F)F)[C@H](C)CN([C@@H](C)CO)C(=O)c2cc(NS(=O)(=O)c3ccccc3)ccc2O1	-28	-2	47	91*
N#C[C@@H]1[C@@H](c2ccc(C#CC3CCCCC3)cc2)[C@H](CO)N1C(=O)Nc1ccc(F)cc1	-86*	-1	x	x
C[C@@H]1CN([C@H](C)CO)C(=O)c2cc(NC(=O)Cc3ccccc3)ccc2O[C@@H]1CN(C)Cc1ccc(C(=O)Nc2ccccc2N)cc1	-85*	2	73	x
SMILES	Pf Dd2 inh	KDM4C inh	Tcruzi prolif	IDH1 R132H inh
CCC(=O)N1CCC2(CC1)CN(Cc1cc(F)ccc1F)[C@H](CO)c1[nH]c3cc(OC)ccc3c12	-87*	0	x	x
COc1ccccc1-c1ccc([C@@H]2[C@H](C#N)N(C(=O)C3CCC3)[C@H]2CO)cc1	12	1	15	x
CC(C)(C)c1ccc(OC(=O)CCN2C(=O)C3C4C=CC(C5CC45)C3C2=O)cc1 (configuration not stated)	x	x	x	0
N#C[C@H]1[C@@H](c2ccc(C#CC3CCCC3)cc2)[C@@H](CO)N1S(=O)(=O)c1ccccc1	-83*	-1	91	0
C[C@H]1CCCCO[C@H](CN(C)CC2CC2)[C@@H](C)CN([C@@H](C)CO)C(=O)c2cc(NC(=O)Nc3ccc(C(F)(F)F)cc3)ccc2O1	-85*	x	50	x
CO[C@@H]1CN(C)C(=O)c2cc(NS(=O)(=O)c3ccc(C)cc3)ccc2OC[C@H](C)N(C(=O)NC(C)C)C[C@H]1C	-3	1	-280	0
C[C@H](CO)N1C[C@H](C)[C@@H](CN(C)Cc2ccc3c(c2)OCO3)Oc2ccc(NC(=O)Nc3ccc4c(c3)OCO4)cc2CC1=O	-91*	-4	79	0
C[C@@H]1CN([C@H](C)CO)C(=O)c2cccc(NC(=O)C3CCCCC3)c2O[C@H]1CN(C)Cc1ccc(C(=O)Nc2ccccc2N)cc1	-86*	-4	76	x
CCCNC(=O)C[C@@H]1C[C@H]2c3cc(NC(=O)CN(C)C)ccc3O[C@H]2[C@H](CO)O1	24	40*	16	45*
CC(C)NC(=O)N(C)C[C@@H]1Oc2c(NC(=O)Nc3ccc(C(F)(F)F)cc3)cccc2C(=O)N([C@@H](C)CO)C[C@H]1C	-13	10	19	x
CCCNC(=O)N1[C@H](C#N)[C@H](c2ccc(C#Cc3cccc(F)c3)cc2)[C@H]1CO	-85*	-1	94	x
COc1ccc2c3c([nH]c2c1)[C@@H](CO)N(C(=O)Nc1ccc(F)cc1)CC31CCN(S(=O)(=O)c2ccccc2)CC1	-84*	0	x	x
O=C(C[C@@H]1CC[C@@H]2[C@H](COC[C@@H](O)CN2Cc2cc(F)ccc2F)O1)N[C@H]1CCN(Cc2ccccc2)C1	-28	0	95	x
COc1cccc(C#Cc2cnc3c(c2)C(=O)N([C@@H](C)CO)C[C@H](C)[C@H](CN(C)C(=O)C2CCCCC2)O3)c1	-83*	-1	70	x
COc1ccc(CN(C)C[C@H]2Oc3ccc(NS(=O)(=O)c4ccc(OC)cc4)cc3CC(=O)N([C@H](C)CO)C[C@@H]2C)cc1	-19	7	x	0
C[C@@H]1CN([C@H](C)CO)C(=O)c2cc(NS(=O)(=O)c3ccc(F)cc3)ccc2O[C@@H](C)CCCCO[C@H]1CN(C)C(=O)Nc1ccc(F)cc1	-37	1	30	x
COCC#Cc1ccc2c(c1)O[C@H](CN(C)S(=O)(=O)c1ccc(F)cc1)[C@@H](C)CN([C@H](C)CO)S2(=O)=O	-30	1	75	-6
Cc1ccc(S(=O)(=O)Nc2ccc3c(c2)CC(=O)N([C@@H](C)CO)C[C@@H](C)[C@@H](CN(C)Cc2ccc4c(c2)OCO4)O3)cc1	25	-1	62	2
